pIC50: −log10 of the molar value. Calls of active or inactive are those of the source. No cut-off for these calls is given here.
Assays:
[1] = target: T1, HSP90 (Plasmodium falciparum 3D7) (UniProt Q8IL32); assay: Binding affinity to Plasmodium falciparum HSP90 nucleotide binding domain at 0.5 mM by SYPRO orange dye based DSF analysis
T1 sequence (whole entry): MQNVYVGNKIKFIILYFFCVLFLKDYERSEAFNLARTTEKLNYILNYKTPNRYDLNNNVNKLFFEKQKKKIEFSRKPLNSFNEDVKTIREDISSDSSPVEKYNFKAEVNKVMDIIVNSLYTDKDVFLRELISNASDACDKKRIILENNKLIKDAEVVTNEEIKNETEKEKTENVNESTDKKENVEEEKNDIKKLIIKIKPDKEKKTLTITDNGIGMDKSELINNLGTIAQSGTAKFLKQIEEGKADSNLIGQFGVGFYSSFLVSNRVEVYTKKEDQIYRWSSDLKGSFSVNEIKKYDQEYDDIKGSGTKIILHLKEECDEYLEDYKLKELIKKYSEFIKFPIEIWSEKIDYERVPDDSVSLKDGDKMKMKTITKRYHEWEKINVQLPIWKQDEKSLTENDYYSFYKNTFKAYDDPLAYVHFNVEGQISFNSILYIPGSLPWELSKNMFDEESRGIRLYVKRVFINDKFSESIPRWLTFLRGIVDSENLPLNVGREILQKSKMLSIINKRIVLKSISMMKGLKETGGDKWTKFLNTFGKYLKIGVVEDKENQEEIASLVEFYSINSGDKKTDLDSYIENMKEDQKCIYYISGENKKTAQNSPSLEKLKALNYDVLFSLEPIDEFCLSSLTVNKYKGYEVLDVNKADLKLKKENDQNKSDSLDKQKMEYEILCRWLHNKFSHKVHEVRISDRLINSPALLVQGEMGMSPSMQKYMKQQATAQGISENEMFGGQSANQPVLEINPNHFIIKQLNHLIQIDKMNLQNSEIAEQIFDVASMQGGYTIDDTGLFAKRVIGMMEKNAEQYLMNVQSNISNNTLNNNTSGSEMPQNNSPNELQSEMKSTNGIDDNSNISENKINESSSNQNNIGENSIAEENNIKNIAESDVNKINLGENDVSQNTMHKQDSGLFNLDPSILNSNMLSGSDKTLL
Outline: (§1)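 Recombinant P. falciparum Hsp90 or GRP94 nucleotide-binding domain (0.05–0.2 mg/mL, optimized per protein) in 25 mM HEPES pH 7.5, 250 mM NaCl. Compound final concentration was 0.5 mM, with SYPRO Orange at 1:1000. Samples were heated from 18 to 90 °C at 1 °C/min. Tm was taken as the Boltzmann-fit inflection point. ΔTm = Tm with ligand minus Tm without, and shifts beyond ±1 °C were counted significant.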

[2] = tested on: Plasmodium falciparum; assay: Binding affinity to Plasmodium falciparum GRP94 nucleotide binding domain at 0.5 mM by SYPRO orange dye based DSF analysis; outline: as §1
[3] = target: T1, HSP90 (Plasmodium falciparum 3D7); assay: Binding affinity to Plasmodium falciparum HSP90 nucleotide binding domain by SPR analysis
Outline: (§2)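 Purified PfHsp90 and PfGRP94 nucleotide-binding domains were amine-coupled to a CM5 chip (3000 and 7000 RU, respectively), with a blank reference surface. Seven compound concentrations (0.4 nM–1 mM) were injected in triplicate at 30 µL/min, 25 °C, in random order. Running buffer: 10 mM HEPES pH 7.4, 150 mM NaCl, 0.005% P20, 1% DMSO, 2 mM MgCl2. Kd came from double-referenced sensorgrams.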

[4] = tested on: Plasmodium falciparum; assay: Binding affinity to Plasmodium falciparum GRP94 nucleotide binding domain by SPR analysis; outline: as §2
[5] = tested on: Plasmodium falciparum; assay: Antiplasmodial activity against multidrug-resistant Plasmodium falciparum FCR-3 by [3H]-hypoxanthine incorporation assay; type: functional, organism-based, FCR-3/Gambia
Outline: (§3)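 Blood-stage P. falciparum 3D7 and FCR-3 were tested by a modified [3H]-hypoxanthine incorporation assay. Chloroquine was the reference in all runs.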

[6] = tested on: Plasmodium falciparum; assay: Antiplasmodial activity against chloroquine-sensitive Plasmodium falciparum 3D7 by [3H]-hypoxanthine incorporation assay; type: functional, organism-based; outline: as §3
[7] = Cytotoxicity against human HepG2A16 cells by MTT assay; type: cell-based
Outline: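 MTT viability assay on HepG2-A16 cells, giving CC50 values.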

[8] = Selectivity index, ratio of CC50 for human HepG2A16 cells by MTT assay to IC50 for multidrug-resistant Plasmodium falciparum FCR-3; type: toxicity
Outline: (§4)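 HepG2-A16 human hepatoma cells were tested by MTT viability assay to give CC50. Blood-stage activity was measured against the multidrug-resistant P. falciparum FCR-3 strain by [3H]-hypoxanthine incorporation to give IC50. SI = CC50 HepG2 / FCR-3 IC50.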

[9] = Cytotoxicity against human HepG2A16 cells; type: cell-based
[10] = Selectivity index, ratio of CC50 for human HepG2A16 cells to IC50 for multidrug-resistant Plasmodium falciparum FCR-3; type: toxicity; outline: as §4
[11] = tested on: Plasmodium berghei; assay: Antiplasmodial activity against Plasmodium berghei ANKA infected in mouse assessed as inhibition of parasitemia at 50 mg/kg/day, po for 4 consecutive days starting from 2 hrs post infection by MSF assay relative to control; type: functional
Outline: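 Swiss male mice (20 ± 2 g) infected ip with 10^7 P. berghei ANKA parasitized cells (day 0). Five per group dosed orally 2 h after infection and daily on days 0–3. Test compounds at 50 mg/kg/day in water:DMSO; chloroquine diphosphate at 3 mg/kg/day; vehicle controls. Parasitemia measured on day 4 by MSF assay; survival checked daily.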

Row | Structure (SMILES) | Activity [1] | Activity [2] | Activity [3] | Activity [4] | pIC50 [5] | pIC50 [6] | CC50 [7] [µM] | Ratio CC50/IC50 [8] | CC50 [9] [µM] | Ratio CC50/IC50 [10] | inhibition [11] | CC50 ([9]; HepG2A16 cells) [µM] | selectivity ratio ([10]; HepG2A16 cells, read-out: Ratio CC50/IC50)
1 | Nc1ncnc2c1ncn2[C@@H]1O[C@H](COP(=O)(O)OP(=O)(O)OP(=O)(O)O)[C@@H](O)[C@H]1O | Active | Active |  |  |  |  |  |  |  |  |  |  | 
2 | N#Cc1ccc(N2CCC(NCCC(O)c3ccc(F)c4ccccc34)CC2)c(C(F)(F)F)c1 (stereo in doubt; 72) | inactive | inactive | inactive | inactive |  |  |  |  |  |  |  |  | 
3 | Nc1ncnc2c1ncn2[C@@H]1O[C@H](COP(=O)(O)OP(=O)(O)O)[C@@H](O)[C@H]1O | Active | Active |  |  |  |  |  |  |  |  |  |  | 
4 | N#Cc1ccc(N2CCC(NCCC(O)c3ccc(F)c4ccccc34)CC2)c(C(F)(F)F)c1 (stereo in doubt; (-)-72) |  |  |  |  | 6.41 | 6.55 | 11 | 28 | 27.8 | 11 |  |  | 
5 | OC(CCN1CCN(c2ccccc2C(F)(F)F)CC1)c1ccc(F)c2ccccc12 (stereo in doubt; 55) | inactive | inactive | inactive | inactive |  |  |  |  |  |  | inactive |  | 
6 | OC(CCN1CCN(c2ccccc2C(F)(F)F)CC1)c1ccc(F)c2ccccc12 (single isomer, unassigned; (-)) |  |  |  |  | 6.70 | 6.06 | 18.2 | 91 | 61.5 | 308 |  |  | 
7 | COc1ccccc1N1CCN(CCC(O)c2ccc(F)cc2)CC1 (stereo in doubt; 66) | inactive | inactive | inactive | inactive |  |  |  |  |  |  |  |  | 
8 | O=[N+]([O-])c1ccc(N2CCC(NCCC(O)c3ccc(F)c4ccccc34)CC2)c(C(F)(F)F)c1 (stereo in doubt; 8) | inactive | inactive | inactive | inactive |  |  |  |  |  |  |  |  | 
9 | COc1ccccc1N1CCN(CCC(O)c2ccc(F)cc2)CC1 (single isomer, unassigned; (-)) |  |  |  |  | 6.18 | 5.91 | 14.3 | 22 |  | > 219.9 |  |  | 
10 | O=[N+]([O-])c1ccc(N2CCC(NCCC(O)c3ccc(F)c4ccccc34)CC2)c(C(F)(F)F)c1 (single isomer, unassigned; (-)) |  |  |  |  | 6.06 | 5.75 | 20 | 23 | 4.13 | 32 |  |  | 
11 | O=[N+]([O-])c1ccc(N2CCC(NCCC(O)c3ccc(F)c4ccccc34)CC2)c(C(F)(F)F)c1 (single isomer, unassigned; (+)) |  |  |  |  | 6.72 | 6.32 | 38.3 | 201 | 37.6 | 420 |  |  | 
12 | OC(CCN1CCN(c2ccccc2C(F)(F)F)CC1)c1ccc(F)c2ccccc12 (single isomer, unassigned; (+)) |  |  |  |  | 6.68 | 6.27 | 10.8 | 51 |  |  |  | 36.1 | 172
13 | N#Cc1ccc(N2CCC(NCCC(O)c3ccc(F)c4ccccc34)CC2)c(C(F)(F)F)c1 (single isomer, unassigned; (+)) |  |  |  |  | 6.19 | 5.24 | 18.8 | 29 | 79.9 | 58 |  |  | 
14 | COc1ccccc1N1CCN(CCC(O)c2ccc(F)cc2)CC1 (single isomer, unassigned; (+)) |  |  |  |  | 4.91 | 4.54 | 96 | 8 |  | > 11.8 |  | > 145 | 

From ChEMBL document CHEMBL4152256, “Structure-activity relationship of new antimalarial 1-aryl-3-susbtituted propanol derivatives: Synthesis, preliminary toxicity profiling, parasite life cycle stage studies, target exploration, and targeted delivery” (Eur J Med Chem, 2018)
